Measured values as given in PubChem BioAssay.
Active and inactive are the calls of the source.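 The calls were made as follows, unless noted: active = viability loss from added drug above about 55%, and viability with drug at most 40%, in both replicates (limit read from the data, passing the limit was not always enough); inconclusive = both conditions met in only one replicate; inactive = neither replicate meets both conditions.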

How the values were obtained:
[1] = reducers of endogenous Her2 protein level, primary screen, SKBR3 breast tumor cells, AlphaScreen, ATP viability (AID 461;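 active = Her2 level under about 52% in both replicate screens, with viability over 70% of control, limit read from the data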;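 as to Her2 level: lower value means less Her2 protein in the cells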;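 as to viability: percent of carrier control wells set as 100% viability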); settings: 18-24 h, measured here: SKBR3 viability, ATP luminescence, at 10 µM
[2] = molecular target: Receptor tyrosine-protein kinase erbB-2 (Homo sapiens) (UniProt P04626); test: as above; settings: 18-24 h, at 10 µM, stronger effect = lower value
[3] = SK-BR-3 cell growth inhibitors, pilot screen, 24 h, human (AID 572;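 active = viability at or below 10% of carrier control in both of two separate runs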;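 also: compound exposure lasted between 18 and 24 h rather than exactly 24 h; 100% = carrier-treated control wells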); settings: SK-BR-3 viability, CellTiter-Glo luminescence, at 10 µM, stronger effect = lower value
[4] = HUVEC growth inhibition – cell-based, human, primary screen (AID 575;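 active = viability at or below 30% in both replicate assays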;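 also: 100% = median of untreated cell wells with 0.1% DMSO on each plate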); settings: HUVEC proliferation, CellTiter-Glo luminescence, 72 h; at 10 µM; stronger effect = lower value
Method in brief: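 System – primary HUVEC, no more than 12 passages · Medium – Low-serum (2% FBS) EBM, supplemented · Times – 72 h exposure, 37 °C, 5% CO2, 30 min RT equilibration · Measured by – luminescent ATP assay · Read-out – % viability relative to median vehicle-well signal on each plate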

[5] = growth inhibitors of H69AR lung tumor, primary screen, human, duplicate replicates (AID 580;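 active = viability at or under a set limit in both replicates, limit being median viability minus 3 SD, cut at about 48% in these data, passing the limit was not always enough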;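 also: 100% = mean luminescence of untreated wells and 0% = no signal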); settings: H69AR lung tumor cells viability, ATP luminescence, 72 h; at 10 µM; stronger effect = lower value
[6] = reversal of MRP1-mediated doxorubicin resistance, pilot screen, H69AR cells, doxorubicin co-treatment (AID 601); settings: CellTiter-Glo, 72 h, at 10 µM; for differential viability (reversal): stronger effect = higher value
[7] = 384-well plate pilot, post-Golgi transport modulator project, inhibition of yeast transport mutant growth (AID 636; in the data active = inhibition above about 31%); settings: absorbance 615 nm, about 18 h, stronger effect = higher value
[8] = growth suppression of yeast trafficking mutant, preliminary HTS, modulators of trafficking downstream of Golgi apparatus project, 1536-format plate, OD 615 nm (AID 637; in the data active = inhibition above about 30%); settings: yeast transport mutant growth, absorbance 615 nm, 18 h; stronger effect = higher value
[9] = H69AR cells + 2 uM doxorubicin, measured here: viability with 2 uM doxorubicin, stronger effect = lower value
[10] = H69AR cells, compound alone cytotoxicity

Chain of Receptor tyrosine-protein kinase erbB-2 (Homo sapiens) (P04626 whole entry, looked up): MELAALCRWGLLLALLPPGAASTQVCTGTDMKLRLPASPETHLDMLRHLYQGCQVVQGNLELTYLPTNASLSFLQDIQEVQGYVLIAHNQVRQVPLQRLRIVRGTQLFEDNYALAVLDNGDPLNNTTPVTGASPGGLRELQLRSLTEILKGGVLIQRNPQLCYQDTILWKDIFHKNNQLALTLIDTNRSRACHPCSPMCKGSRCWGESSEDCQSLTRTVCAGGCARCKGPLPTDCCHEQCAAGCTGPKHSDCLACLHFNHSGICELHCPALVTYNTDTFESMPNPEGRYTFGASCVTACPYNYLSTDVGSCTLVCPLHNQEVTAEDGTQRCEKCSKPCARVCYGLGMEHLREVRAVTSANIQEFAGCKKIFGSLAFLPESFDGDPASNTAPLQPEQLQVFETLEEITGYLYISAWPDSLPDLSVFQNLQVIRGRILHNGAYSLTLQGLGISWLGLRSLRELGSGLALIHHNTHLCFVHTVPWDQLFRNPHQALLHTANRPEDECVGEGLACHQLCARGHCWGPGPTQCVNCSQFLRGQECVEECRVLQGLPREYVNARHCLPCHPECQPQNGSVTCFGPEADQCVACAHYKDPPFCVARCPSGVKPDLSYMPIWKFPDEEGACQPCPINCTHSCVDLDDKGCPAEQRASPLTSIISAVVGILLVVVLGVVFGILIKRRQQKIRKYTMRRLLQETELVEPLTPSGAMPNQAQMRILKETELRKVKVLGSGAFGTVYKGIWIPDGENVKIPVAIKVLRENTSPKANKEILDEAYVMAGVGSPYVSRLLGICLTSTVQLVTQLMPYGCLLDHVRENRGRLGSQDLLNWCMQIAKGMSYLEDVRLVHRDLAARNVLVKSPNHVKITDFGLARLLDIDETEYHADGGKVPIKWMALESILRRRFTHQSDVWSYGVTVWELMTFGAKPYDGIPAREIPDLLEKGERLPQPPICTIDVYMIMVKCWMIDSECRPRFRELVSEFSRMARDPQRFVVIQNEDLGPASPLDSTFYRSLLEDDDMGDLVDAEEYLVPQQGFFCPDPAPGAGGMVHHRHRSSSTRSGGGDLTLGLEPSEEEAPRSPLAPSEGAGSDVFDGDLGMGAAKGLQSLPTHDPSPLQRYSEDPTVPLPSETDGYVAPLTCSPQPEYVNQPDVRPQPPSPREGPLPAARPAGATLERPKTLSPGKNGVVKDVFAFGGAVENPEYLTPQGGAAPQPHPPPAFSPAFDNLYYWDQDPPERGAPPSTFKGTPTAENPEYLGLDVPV

Row | SMILES | viability [1] | Her2 level [2] | viability [3] | viability [4] | viability [5] | differential viability (reversal) ([6]; H69AR cells + 2 uM doxorubicin) | viability [6, 9] | viability [6, 10] | inhibition [7] | inhibition [8]
1 | CN(C(=O)CSc1nc2c(c(=O)[nH]1)CCCC2)C1CCCCC1 | 95% | 105% (inactive) | 95% (inactive) | 77.1% (inactive) | 93.3% (inactive) | 1.09% (inactive) | 92.2% | 93.3% | -1.97% (inactive) | -8.89% (inactive)
2 | COc1cc(CN(C)CC(=O)c2[nH]c(C)c(C(C)=O)c2C)ccc1OC(F)F | 104% | 82.5% (inactive) | 104% (inactive) | 97.3% (inactive) | 85% (inactive) | 6.44% (inactive) | 78.6% | 85% | -5.2% (inactive) | -5.08% (inactive)
3 | CCOC(=O)CSc1nnc(-c2cccnc2)n1Cc1ccccc1 | 91.5% | 108% (inactive) | 91.5% (inactive) | 106% (inactive) | 96.4% (inactive) | 0.125% (inactive) | 96.2% | 96.4% | 1.45% (inactive) | -12.3% (inactive)
4 | CCOC(=O)c1sc(N2C(=O)C(O)=C(C(=O)c3ccco3)C2c2ccccc2)nc1C (stereo not given) | 101% | 83.5% (inactive) | 101% (inactive) | 77.4% (inactive) | 84.2% (inactive) | 1.33% (inactive) | 82.9% | 84.2% | -4.93% (inactive) | 0.98% (inactive)
5 | Cc1nc2ccc(N3C(=O)CCC3=O)cc2[nH]1 | 100% | 101% (inactive) | 100% (inactive) | 97.6% (inactive) | 103% (inactive) | 7.96% (inactive) | 95.2% | 103% | -5.07% (inactive) | -1.45% (inactive)
6 | Cc1nc(NC(=O)C2CC3CCCC(C2)C3=O)sc1C (stereo not given) | 99.5% | 99.5% (inactive) | 99.5% (inactive) | 95% (inactive) | 82.8% (inactive) | -2.88% (inactive) | 85.7% | 82.8% | 0.39% (inactive) | -6.39% (inactive)
7 | Cc1ccc(NC(=O)c2cc(S(=O)(=O)N3CCC4(CC3)OCCO4)ccc2F)cc1 | 101% | 143% (inactive) | 101% (inactive) | 90.7% (inactive) | 99.3% (inactive) | 2.58% (inactive) | 96.7% | 99.3% | 1.97% (inactive) | -11% (inactive)
8 | CC1=C(C(=O)N2CCCCC2)C2(CCC(C)CC2)OC1=O (stereo not given) | 90% | 102% (inactive) | 90% (inactive) | 109% (inactive) | 94.2% (inactive) | 12.9% (inactive) | 81.3% | 94.2% | -5.87% (inactive) | -3.61% (inactive)
9 | O=c1[nH]c2c(s1)C(c1ccco1)C1C3CCC(C3)C1S2 (stereo not given) | 100% | 80% (inactive) | 100% (inactive) | 113% (inactive) | 78.8% (inactive) | -10.5% (inactive) | 89.3% | 78.8% | -3.29% (inactive) | 2.73% (inactive)
10 | CCOC(=O)CSc1cn2c(n1)CCC2 | 99.5% | 103% (inactive) | 99.5% (inactive) | 92% (inactive) | 92.4% (inactive) | -2.28% (inactive) | 94.7% | 92.4% | -0.79% (inactive) | -8.87% (inactive)
11 | COc1cc(OC)c(-c2nn3c(C4CCCCC4)nnc3s2)cc1OC | 102% | 116% (inactive) | 102% (inactive) | 80.8% (inactive) | 77.5% (inactive) | -2% (inactive) | 79.5% | 77.5% | -0.52% (inactive) | 2.3% (inactive)
12 | COc1ccc(C)cc1NCc1cccc(OC)c1OC | 75.5% | 90.5% (inactive) | 75.5% (inactive) | 87.2% (inactive) | 102% (inactive) | -6.87% (inactive) | 109% | 102% | -5.41% (inactive) | -6.39% (inactive)
13 | CCC(Sc1ccc2nnc(-c3ccc(F)cc3)n2n1)C(=O)OC (stereo not given) | 110% | 90% (inactive) | 110% (inactive) | 86.4% (inactive) | 83% (inactive) | 45% (inactive) | 38% | 83% | -7.7% (inactive) | 2.5% (inactive)
14 | O=C(CSc1nnnn1Cc1ccccc1)Nc1ccc2c(c1)OCO2 | 114% | 108% (inactive) | 114% (inactive) | 90.3% (inactive) | 108% (inactive) | 18.2% (inactive) | 89.5% | 108% | -5.54% (inactive) | -3.17% (inactive)
15 | O=C(NC12CC3CC(CC(C3)C1)C2)c1cncc(O)c1 | 104% | 89% (inactive) | 104% (inactive) | 88.2% (inactive) | 85.6% (inactive) | -9.31% (inactive) | 94.9% | 85.6% | -6.36% (inactive) | 0.32% (inactive)
